From ChEMBL document CHEMBL3352233, “N-[6-(4-butanoyl-5-methyl-1H-pyrazol-1-yl)pyridazin-3-yl]-5-chloro-1-[2-(4-methylpiperazin-1-yl)-2-oxoethyl]-1H-indole-3-carboxamide (SAR216471), a novel intravenous and oral, reversible, and directly acting P2Y12 antagonist” (J Med Chem, 2014)

Assays:
Canis familiaris [1] = assay: Toxicity in conscious telemetered mongrel dog assessed as electrocardiographic effect at 100 mg/kg, po after 24 hrs; format: organism-based, Canis lupus familiaris; design: dose 100 mg/kg, route oral; conditions: in vivo
Rattus norvegicus [2] = assay: Ex vivo inhibition of platelet aggregation in Sprague-Dawley rat at 0.1 mg/kg, iv after 5 mins
Hepatocyte [3] = assay: Intrinsic metabolic clearance in human hepatocytes measured per 10^6 cells after 24 hrs; format: ADME, cell-based
Outline: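 Human hepatocytes incubated with compound for 24 h to measure in vitro metabolism. Clearance reported in mL·h⁻¹·(10⁶ hepatocytes)⁻¹.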

Rattus norvegicus [4] = assay: Ex vivo inhibition of platelet aggregation in Sprague-Dawley rat at 3 mg/kg, iv after 30 mins; format: functional; conditions: 0.5 h
Outline: (§1)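 Male Sprague−Dawley rats (250−300 g) receive compound iv. At 30 min, under pentobarbital anesthesia, blood is taken from the abdominal aorta into 3.8% citrate (1:9). PRP is prepared at 300g for 5 min. ADP-induced aggregation is measured, using the area under the absorbance curve over 6 min, and expressed as % inhibition.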

Rattus norvegicus [5] = assay: Ex vivo inhibition of platelet aggregation in Sprague-Dawley rat at 10 mg/kg, po after 6 hrs; format: functional; conditions: Rattus norvegicus, Sprague-Dawley, po, 6 h
Outline: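 Time-course study in Sprague−Dawley rats after a 10 mg/kg oral dose in glucose/Cremophor/glycofurol vehicle. Aortic citrated blood is sampled at intervals over the hours after dosing. PRP is prepared at 300g for 5 min. ADP-induced aggregation is measured as the 6-min absorbance AUC and reported as % inhibition.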

[6] = Permeability across human Caco2 cells; format: ADME, cell-based; conditions: Caco-2, read-out: permeability
Outline: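 Permeation is measured across a Caco2 cell monolayer and reported in 10⁻⁷ cm·s⁻¹.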

Rattus norvegicus [7] = assay: Ratio of AUC (0 to 24 hrs) in rat dosed as 7 day repeated administration to AUC (0 to 24 hrs) in rat administered as single dose; conditions: in vivo
[8] = Metabolic stability in human liver microsomes assessed as compound metabolism after 20 mins incubation in presence of 1 mM NADPH; format: ADME; conditions: liver microsomes, read-out: Drug metabolism
Outline: (§2)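 Hepatic microsomal fractions are incubated with compound for 20 min with 1 mM NADPH. Result is reported as % metabolized, i.e. 100 minus % unchanged compound.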

Rattus norvegicus [9] = assay: Ex vivo inhibition of platelet aggregation in Sprague-Dawley rat at 1 mg/kg, iv after 30 mins; format: functional; conditions: 0.5 h; outline: as §1
[10] = Metabolic stability in mouse liver microsomes assessed as compound metabolism after 20 mins incubation in presence of 1 mM NADPH; format: ADME; conditions: read-out: Drug metabolism
Outline: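 Compound incubated with mouse hepatic microsomal fractions for 20 min with 1 mM NADPH. Read-out is % metabolism, meaning 100 minus % unchanged compound.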

Rattus norvegicus [11] = assay: Ex vivo inhibition of platelet aggregation in Sprague-Dawley rat at 30 mg/kg, po after 2 hrs
Rattus norvegicus [12] = assay: Toxicity in rat assessed as damaged organ at 3 mg/kg, iv after 7 days; format: organism-based; design: dose 3 mg/kg, route intravenous; conditions: in vivo, 168 h
Outline: (§3)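 Rats are dosed daily for 7 days, orally (30 and 100 mg/kg) or iv (3 and 10 mg/kg). Target organs are examined for damage. Plasma AUC(0−24) is compared between day 1 and day 7.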

Rattus norvegicus [13] = assay: Toxicity in rat assessed as damaged organ at 10 mg/kg, iv after 7 days; format: organism-based; design: dose 10 mg/kg, route intravenous; conditions: in vivo, 168 h; outline: as §3
Rattus norvegicus [14] = assay: Toxicity in rat assessed as damaged organ at 100 mg/kg, po after 7 days; format: organism-based; design: dose 100 mg/kg, route oral; conditions: in vivo, 168 h; outline: as §3
[15] = Metabolic stability in rat liver microsomes assessed as compound metabolism after 20 mins incubation in presence of 1 mM NADPH; format: ADME; conditions: liver microsomes, read-out: Drug metabolism; outline: as §2
Hepatocyte [16] = assay: Intrinsic metabolic clearance in human hepatocytes measured assessed as CYP3A4 contribution per 10^6 cells after 24 hrs; format: ADME, cell-based
Rattus norvegicus [17] = assay: Ex vivo inhibition of platelet aggregation in Sprague-Dawley rat at 10 mg/kg, iv after 30 mins; format: functional; conditions: 0.5 h; outline: as §1
P2Y purinoceptor 12 = P2Y purinoceptor 12 (Homo sapiens, UniProt Q9H244); assay: Displacement of [33P]2MeS-ADP from P2Y12 receptor (unknown origin) transfected in CHO cells after 30 mins by scintillation counting analysis; format: cell-based
Sequence of P2Y purinoceptor 12 (Q9H244 whole entry): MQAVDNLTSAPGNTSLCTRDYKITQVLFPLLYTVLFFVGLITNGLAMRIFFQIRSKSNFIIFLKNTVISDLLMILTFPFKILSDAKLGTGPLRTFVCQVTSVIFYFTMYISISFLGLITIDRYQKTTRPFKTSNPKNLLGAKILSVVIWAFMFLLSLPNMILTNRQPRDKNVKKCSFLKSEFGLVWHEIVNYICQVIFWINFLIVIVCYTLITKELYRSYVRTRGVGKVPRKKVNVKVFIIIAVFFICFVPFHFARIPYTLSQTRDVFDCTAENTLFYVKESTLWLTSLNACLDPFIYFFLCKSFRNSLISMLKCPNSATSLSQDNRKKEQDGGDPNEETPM
Outline: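 P2Y12-expressing CHO cells (35 × 10³/sample) in PBS with 1 mM EDTA and 0.2% BSA are exposed to compound for 30 min. [³³P]2-MeS-ADP (0.16 nM) is then added for 15 min at 20 °C, in triplicate. Filtration separates free from bound ligand, followed by scintillation counting. Nonspecific binding uses 1 mM unlabeled ADP. IC50 comes from a four-parameter logistic fit with asymptotes fixed at 0 and 100. n = 2.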

Rattus norvegicus [18] = assay: Ex vivo inhibition of platelet aggregation in Sprague-Dawley rat at 0.3 mg/kg, iv after 5 mins
Canis familiaris [19] = assay: Toxicity in conscious telemetered mongrel dog assessed as body temperature at 100 mg/kg, po after 24 hrs; format: organism-based, Canis lupus familiaris; design: dose 100 mg/kg, route oral; conditions: in vivo
Rattus norvegicus [20] = assay: Toxicity in rat assessed as damaged organ at 30 mg/kg, po after 7 days; format: organism-based; design: dose 30 mg/kg, route oral; conditions: in vivo, 168 h; outline: as §3
Rattus norvegicus [21] = assay: Ex vivo inhibition of platelet aggregation in po dosed Sprague-Dawley rat after 2 hrs; format: functional
Outline: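 Oral gavage in male Sprague−Dawley rats (250−300 g, 6 per batch), vehicle 5% glucose water with 5% Cremophor and 3% glycofurol. Blood is collected 2 h after dosing from the abdominal aorta into 3.8% citrate under pentobarbital. PRP is prepared at 300g for 5 min. ADP-induced aggregation is quantified as the 6-min absorbance AUC, given as % inhibition.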

Canis familiaris [22] = assay: Toxicity in conscious telemetered mongrel dog assessed as hemodynamic effect at 100 mg/kg, po after 24 hrs; format: organism-based, Canis lupus familiaris; design: dose 100 mg/kg, route oral; conditions: in vivo
[23] = Plasma concentration in conscious telemetered mongrel dog at 100 mg/kg, po after 4 hrs; format: ADME, organism-based, Canis lupus familiaris; design: dose 100 mg/kg, route oral

CLH (Hepatocyte [3]): 0.085 mL/h
Papp [6]: 0.8 ×10⁻⁶ cm/s
Ratio (Rattus norvegicus [7]): 1.3
metabolised at 20 min [8]: 29%
metabolised at 20 min [10]: 4%
metabolised at 20 min [15]: 11%
Activity (Hepatocyte [16]): 43%
IC50 (P2Y purinoceptor 12): 17 nM
SMILES: CCCC(=O)c1cnn(-c2ccc(NC(=O)c3cn(CC(=O)N4CCN(C)CC4)c4ccc(Cl)cc34)nn2)c1C
Activity (Canis familiaris [1]): Non-toxic
inhibition in vivo at 0.1 mg/kg (Rattus norvegicus [2]): 37%
inhibition in vivo at 3 mg/kg (Rattus norvegicus [4]): 86%
inhibition in vivo at 10 mg/kg (Rattus norvegicus [5]): 74%
inhibition in vivo at 1 mg/kg (Rattus norvegicus [9]): 75%
inhibition in vivo at 30 mg/kg (Rattus norvegicus [11]): 85%
Activity (Rattus norvegicus [12]): Non-toxic
Activity (Rattus norvegicus [13]): Non-toxic
Activity (Rattus norvegicus [14]): Non-toxic
inhibition in vivo at 10 mg/kg (Rattus norvegicus [17]): 92%
inhibition in vivo at 0.3 mg/kg (Rattus norvegicus [18]): 63%
Activity (Canis familiaris [19]): Non-toxic
Activity (Rattus norvegicus [20]): Non-toxic
ED50 (Rattus norvegicus [21]): 2.75 mg/kg
inhibition (Rattus norvegicus [21]): Dose-dependent effect
Activity (Canis familiaris [22]): Non-toxic
concentration at 4 h [23]: 4.2 µM
